pIC50: −log10 of the molar value.
Legend:
[1] = target: Glutamate NMDA receptor; Grin1/Grin2c (Rattus norvegicus, UniProt P35439+Q00961); test: Antagonist activity at rat recombinant NR1-NR2C receptor expressed in Xenopus oocytes at holding potential of -40mV by two-electrode voltage-clamp electrophysiology; format: functional, cell-based, Oocyte
Outline: (§1)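 Oocytes expressing rat NR1-1a with NR2A, NR2B, NR2C or NR2D, clamped at −40 mV in Ba2+/HEPES recording solution pH 7.4, 23°C. Current evoked by 100 μM glutamate plus 30 μM glycine. Final DMSO 0.05-0.5%, 5-7 inhibitor concentrations, ≥4 oocytes each. IC50 from Hill fit of normalized mean composite data. […] Some NR2A oocytes given BAPTA-AM or K-BAPTA.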

[2] = target: Glutamate NMDA receptor; Grin1/Grin2a (Rattus norvegicus, UniProt P35439+Q00959); test: Antagonist activity at rat recombinant NR1-NR2A receptor expressed in Xenopus oocytes at holding potential of -40mV by two-electrode voltage-clamp electrophysiology; format: functional, cell-based, Oocyte; settings: read-out: IC50; outline: as §1
[3] = target: Ionotropic glutamate receptor NMDA 1/2D (Rattus norvegicus, UniProt P35439+Q62645); test: Antagonist activity at rat recombinant NR1-NR2D receptor expressed in Xenopus oocytes at holding potential of -40mV by two-electrode voltage-clamp electrophysiology; format: functional, cell-based, Oocyte
Outline: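 Oocytes expressing rat NR1-1a with NR2A, NR2B, NR2C or NR2D, clamped at −40 mV in Ba2+/HEPES recording solution pH 7.4, 23°C. Current evoked by 100 μM glutamate plus 30 μM glycine. Final DMSO 0.05-0.5%, 5-7 inhibitor concentrations, ≥4 oocytes each. IC50 from Hill fit of normalized mean composite data. Some NR2A oocytes given BAPTA-AM or K-BAPTA.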

[4] = species on record: Rattus norvegicus; test: Selectivity ratio of IC50 for rat recombinant GLuR1 to IC50 for rat recombinant NR1-NR2D receptor
Outline: (§2)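 Ratio of fitted IC50 values, either NR2A/NR2D or GluR1/NR2D, from two-electrode voltage-clamp Hill fits in oocytes. Where noted, calculated from IC50 values rounded to the nearest μM.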

[5] = target: Glutamate receptor 1 (Rattus norvegicus, UniProt P19490); test: Antagonist activity at rat recombinant GLuR1 expressed in Xenopus oocytes assessed as inhibition of glutamate-induced current by two-electrode voltage-clamp electrophysiology; format: functional, cell-based, Oocyte
Outline: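 Two-electrode voltage clamp at −40 mV on Xenopus oocytes expressing rat GluR1, perfused with 90 NaCl, 1.0 KCl, 0.5 BaCl2, 0.005 EDTA, 10 HEPES (mM), pH 7.4, 23°C; activated by 100 μM glutamate. From 20 mM DMSO stocks, 5-7 concentrations, ≥4 oocytes each. Hill fit to mean composite curves normalized to control, minimum usually fixed at 0. Response >75% at 100 μM reported as >300 μM.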

[6] = target: Glutamate NMDA receptor; Grin1/Grin2b (Rattus norvegicus, UniProt P35439+Q00960); test: Antagonist activity at rat recombinant NR1-NR2B receptor expressed in Xenopus oocytes at holding potential of -40mV by two-electrode voltage-clamp electrophysiology; format: functional, cell-based, Oocyte; settings: read-out: IC50; outline: as §1
[7] = species on record: Rattus norvegicus; test: Selectivity ratio of IC50 for rat recombinant NR1-NR2A receptor to IC50 for rat recombinant NR1-NR2D receptor; outline: as §2

Chain of Glutamate NMDA receptor; Grin1/Grin2a (Q00959 whole entry, other chains not shown): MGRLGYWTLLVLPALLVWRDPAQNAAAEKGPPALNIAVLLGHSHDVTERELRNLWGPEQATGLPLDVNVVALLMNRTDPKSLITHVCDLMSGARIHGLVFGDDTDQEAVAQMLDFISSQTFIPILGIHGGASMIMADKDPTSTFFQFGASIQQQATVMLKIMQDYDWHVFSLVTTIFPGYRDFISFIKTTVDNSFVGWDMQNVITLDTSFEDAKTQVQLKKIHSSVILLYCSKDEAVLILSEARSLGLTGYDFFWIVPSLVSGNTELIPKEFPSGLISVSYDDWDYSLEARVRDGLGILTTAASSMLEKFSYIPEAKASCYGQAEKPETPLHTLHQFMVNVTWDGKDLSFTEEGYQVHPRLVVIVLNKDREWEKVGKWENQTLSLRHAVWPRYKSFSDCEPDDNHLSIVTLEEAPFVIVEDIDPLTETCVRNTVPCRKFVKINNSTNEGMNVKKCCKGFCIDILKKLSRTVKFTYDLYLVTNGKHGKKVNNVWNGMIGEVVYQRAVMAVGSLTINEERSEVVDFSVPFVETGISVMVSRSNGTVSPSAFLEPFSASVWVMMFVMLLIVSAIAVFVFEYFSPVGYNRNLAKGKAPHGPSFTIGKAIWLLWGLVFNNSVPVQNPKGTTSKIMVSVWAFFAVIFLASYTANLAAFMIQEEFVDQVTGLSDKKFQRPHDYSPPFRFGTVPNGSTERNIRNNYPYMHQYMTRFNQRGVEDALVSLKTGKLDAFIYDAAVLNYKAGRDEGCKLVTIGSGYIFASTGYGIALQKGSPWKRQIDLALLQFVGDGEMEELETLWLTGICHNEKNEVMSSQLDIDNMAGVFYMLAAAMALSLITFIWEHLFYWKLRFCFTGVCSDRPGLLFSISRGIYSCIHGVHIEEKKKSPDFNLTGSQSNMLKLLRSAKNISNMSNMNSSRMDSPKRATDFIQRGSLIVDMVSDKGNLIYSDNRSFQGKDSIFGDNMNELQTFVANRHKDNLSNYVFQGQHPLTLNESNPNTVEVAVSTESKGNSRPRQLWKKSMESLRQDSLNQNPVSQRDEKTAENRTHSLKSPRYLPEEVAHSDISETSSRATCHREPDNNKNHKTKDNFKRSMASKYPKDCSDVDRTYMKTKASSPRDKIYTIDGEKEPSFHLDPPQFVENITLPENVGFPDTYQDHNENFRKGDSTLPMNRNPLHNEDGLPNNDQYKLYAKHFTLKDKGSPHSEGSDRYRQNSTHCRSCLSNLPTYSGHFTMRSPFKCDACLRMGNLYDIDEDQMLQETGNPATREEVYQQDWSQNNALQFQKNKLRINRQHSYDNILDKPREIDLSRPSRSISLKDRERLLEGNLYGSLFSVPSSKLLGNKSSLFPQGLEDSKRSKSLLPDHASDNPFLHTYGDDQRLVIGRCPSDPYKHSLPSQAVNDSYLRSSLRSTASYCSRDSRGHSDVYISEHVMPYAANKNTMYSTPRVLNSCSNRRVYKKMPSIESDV
Chain of Glutamate NMDA receptor; Grin1/Grin2c (Q00961 whole entry, other chains not shown): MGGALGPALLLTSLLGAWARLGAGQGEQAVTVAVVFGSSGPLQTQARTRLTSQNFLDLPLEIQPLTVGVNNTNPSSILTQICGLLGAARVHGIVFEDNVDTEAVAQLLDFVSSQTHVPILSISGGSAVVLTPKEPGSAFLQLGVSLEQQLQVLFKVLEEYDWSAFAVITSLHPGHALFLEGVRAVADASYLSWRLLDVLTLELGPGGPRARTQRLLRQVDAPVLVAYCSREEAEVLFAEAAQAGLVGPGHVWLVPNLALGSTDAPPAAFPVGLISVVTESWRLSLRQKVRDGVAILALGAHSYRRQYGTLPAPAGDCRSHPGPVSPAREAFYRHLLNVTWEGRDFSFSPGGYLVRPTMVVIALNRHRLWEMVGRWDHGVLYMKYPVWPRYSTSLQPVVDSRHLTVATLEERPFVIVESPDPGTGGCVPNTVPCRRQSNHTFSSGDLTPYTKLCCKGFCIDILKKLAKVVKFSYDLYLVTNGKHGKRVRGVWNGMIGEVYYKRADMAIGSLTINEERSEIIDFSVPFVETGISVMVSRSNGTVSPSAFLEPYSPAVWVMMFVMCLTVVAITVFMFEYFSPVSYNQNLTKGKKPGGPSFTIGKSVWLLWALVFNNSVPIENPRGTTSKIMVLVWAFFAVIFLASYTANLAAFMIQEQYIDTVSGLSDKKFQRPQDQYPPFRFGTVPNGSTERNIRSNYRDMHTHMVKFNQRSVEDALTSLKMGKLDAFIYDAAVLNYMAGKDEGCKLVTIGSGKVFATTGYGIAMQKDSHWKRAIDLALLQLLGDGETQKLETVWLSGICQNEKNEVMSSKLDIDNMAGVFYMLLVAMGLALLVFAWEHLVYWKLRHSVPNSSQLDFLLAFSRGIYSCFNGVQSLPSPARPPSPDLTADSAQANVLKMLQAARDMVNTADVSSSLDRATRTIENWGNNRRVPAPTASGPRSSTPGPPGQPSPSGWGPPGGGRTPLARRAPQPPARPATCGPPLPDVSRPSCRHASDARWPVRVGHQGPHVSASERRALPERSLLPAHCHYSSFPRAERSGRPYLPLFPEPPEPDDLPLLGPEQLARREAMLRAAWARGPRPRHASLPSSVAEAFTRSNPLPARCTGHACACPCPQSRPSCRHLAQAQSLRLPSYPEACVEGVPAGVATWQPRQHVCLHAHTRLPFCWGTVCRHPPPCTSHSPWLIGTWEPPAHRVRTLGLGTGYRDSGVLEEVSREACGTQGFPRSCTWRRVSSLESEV
Chain of Ionotropic glutamate receptor NMDA 1/2D (Q62645 whole entry, other chains not shown): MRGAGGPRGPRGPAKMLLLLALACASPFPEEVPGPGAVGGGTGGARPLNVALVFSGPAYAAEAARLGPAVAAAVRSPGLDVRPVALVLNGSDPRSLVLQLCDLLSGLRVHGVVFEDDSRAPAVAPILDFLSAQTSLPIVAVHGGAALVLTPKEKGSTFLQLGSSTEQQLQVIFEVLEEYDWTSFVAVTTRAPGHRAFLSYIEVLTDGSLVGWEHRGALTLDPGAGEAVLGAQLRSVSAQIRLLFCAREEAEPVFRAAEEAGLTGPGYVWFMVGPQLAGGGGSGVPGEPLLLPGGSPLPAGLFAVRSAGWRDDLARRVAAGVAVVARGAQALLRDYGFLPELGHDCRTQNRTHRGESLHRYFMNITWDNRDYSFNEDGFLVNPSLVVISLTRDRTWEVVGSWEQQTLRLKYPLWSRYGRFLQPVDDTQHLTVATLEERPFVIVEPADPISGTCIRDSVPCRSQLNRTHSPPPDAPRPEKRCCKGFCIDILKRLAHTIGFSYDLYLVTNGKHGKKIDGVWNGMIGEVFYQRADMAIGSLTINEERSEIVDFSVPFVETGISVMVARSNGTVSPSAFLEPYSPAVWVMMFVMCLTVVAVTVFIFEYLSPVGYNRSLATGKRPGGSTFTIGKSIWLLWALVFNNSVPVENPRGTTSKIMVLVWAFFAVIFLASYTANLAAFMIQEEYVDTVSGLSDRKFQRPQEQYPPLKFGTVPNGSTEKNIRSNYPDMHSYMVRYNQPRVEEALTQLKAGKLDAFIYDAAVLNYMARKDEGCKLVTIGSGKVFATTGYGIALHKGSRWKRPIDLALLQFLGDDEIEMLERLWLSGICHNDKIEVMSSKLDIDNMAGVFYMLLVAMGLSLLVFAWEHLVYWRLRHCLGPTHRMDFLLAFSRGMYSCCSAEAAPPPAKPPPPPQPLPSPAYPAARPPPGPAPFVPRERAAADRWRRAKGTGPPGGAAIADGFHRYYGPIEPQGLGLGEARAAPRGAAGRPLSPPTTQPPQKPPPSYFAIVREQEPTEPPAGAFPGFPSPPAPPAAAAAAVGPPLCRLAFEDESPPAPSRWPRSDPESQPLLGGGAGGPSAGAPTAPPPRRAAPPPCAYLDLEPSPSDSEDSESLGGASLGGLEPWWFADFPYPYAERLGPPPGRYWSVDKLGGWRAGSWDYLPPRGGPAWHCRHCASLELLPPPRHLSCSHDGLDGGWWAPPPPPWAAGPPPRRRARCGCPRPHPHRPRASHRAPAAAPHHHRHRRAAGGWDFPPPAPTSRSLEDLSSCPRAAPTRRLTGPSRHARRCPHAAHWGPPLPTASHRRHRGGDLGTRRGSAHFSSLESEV
Chain of Glutamate receptor 1 (P19490 whole entry, the tested form may be a part): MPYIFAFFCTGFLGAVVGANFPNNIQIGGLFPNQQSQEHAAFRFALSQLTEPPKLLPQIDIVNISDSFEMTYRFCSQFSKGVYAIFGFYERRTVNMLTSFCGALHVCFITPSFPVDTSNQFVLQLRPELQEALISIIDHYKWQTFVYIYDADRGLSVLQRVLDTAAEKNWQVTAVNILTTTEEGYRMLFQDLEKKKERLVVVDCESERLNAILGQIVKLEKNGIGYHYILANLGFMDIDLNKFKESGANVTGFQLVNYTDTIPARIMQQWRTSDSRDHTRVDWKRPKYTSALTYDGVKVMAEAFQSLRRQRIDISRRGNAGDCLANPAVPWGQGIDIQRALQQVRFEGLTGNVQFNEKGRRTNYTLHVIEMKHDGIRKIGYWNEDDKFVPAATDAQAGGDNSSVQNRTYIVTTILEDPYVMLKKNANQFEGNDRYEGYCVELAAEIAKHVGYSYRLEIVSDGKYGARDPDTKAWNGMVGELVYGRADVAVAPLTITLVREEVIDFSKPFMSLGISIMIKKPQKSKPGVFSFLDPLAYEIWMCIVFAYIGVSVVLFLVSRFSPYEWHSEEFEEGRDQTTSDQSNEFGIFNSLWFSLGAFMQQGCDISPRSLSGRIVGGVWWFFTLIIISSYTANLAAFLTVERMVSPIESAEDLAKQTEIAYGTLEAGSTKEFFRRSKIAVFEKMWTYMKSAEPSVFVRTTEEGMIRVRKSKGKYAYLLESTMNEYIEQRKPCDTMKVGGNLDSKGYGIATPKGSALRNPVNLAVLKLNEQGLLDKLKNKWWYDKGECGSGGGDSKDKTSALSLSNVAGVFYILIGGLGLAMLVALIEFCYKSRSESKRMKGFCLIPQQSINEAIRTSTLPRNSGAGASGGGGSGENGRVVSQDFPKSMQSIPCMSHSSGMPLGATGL

Structure (SMILES) | pIC50 [1] | pIC50 [2] | pIC50 [3] | Ratio IC50 [4] | pIC50 [5] | pIC50 [6] | Ratio IC50 [7]
Cc1nc2ccc(I)cc2c(=O)n1-c1ccc(C(=O)O)cc1 | < 3.52 | < 3.52 | < 3.52 | 1 | < 3.52 | < 3.52 | 
O=C(O)c1cccc(-n2c(/C=C/c3ccc([N+](=O)[O-])cc3)nc3ccc(I)cc3c2=O)c1 | 5.05 | < 3.52 | 5.10 |  | < 3.52 | 3.55 | 
O=C(O)c1ccc(-n2c(/C=C/c3ccccc3C(F)(F)F)nc3ccccc3c2=O)cc1 |  |  | 4.55 |  | < 3.52 | < 3.52 | 
O=C(O)c1ccc(/C=C/c2nc3ccccc3c(=O)n2-c2ccc(C(=O)O)cc2)cc1 | < 3.52 | < 3.52 | < 3.52 | 1 | < 3.52 | < 3.52 | 
C=CCOc1ccc(/C=C/c2nc3ccccc3c(=O)n2-c2ccc(C(=O)O)cc2)cc1 | 3.95 | < 3.52 | 4.52 |  | < 3.52 | 3.84 | 
O=C(O)c1ccc(-n2c(/C=C/c3cccc([N+](=O)[O-])c3)nc3cc4c(cc3c2=O)OCO4)cc1 | 4.40 | 3.95 | 4.44 |  | < 3.52 | 3.79 | 3
O=c1c2ccccc2nc(/C=C/c2cccc([N+](=O)[O-])c2)n1-c1ccccc1 | < 3.52 | < 3.52 | < 3.52 | 1 | < 3.52 | < 3.52 | 
O=C(O)c1ccc(-n2c(/C=C/c3ccc4c(c3)OCCO4)nc3ccccc3c2=O)cc1 | 4.59 | < 3.52 | 4.80 |  | < 3.52 | 3.58 | 
COc1ccc2nc(/C=C/c3ccc([N+](=O)[O-])cc3)n(-c3cccc(C(=O)O)c3)c(=O)c2c1 | 4.68 | 3.62 | 4.80 |  | < 3.52 | 3.62 | 15
COc1ccccc1/C=C/c1nc2ccccc2c(=O)n1-c1ccc(C(=O)O)cc1 |  | 4.06 | 4.80 | 2 | 4.42 | 4.29 | 6
Cc1ccccc1/C=C/c1nc2ccccc2c(=O)n1-c1ccc(C(=O)O)cc1 |  | 4.07 | 4.09 | 1 | 4.21 | 4.03 | 1
O=C(O)c1ccc(-n2c(/C=C/c3cccc(O)c3)nc3ccccc3c2=O)cc1 |  | 4.28 | 4.77 | 1 | 4.62 | 4.52 | 3
O=c1c2cc(I)ccc2nc(/C=C/c2cccnc2)n1-c1cccc([N+](=O)[O-])c1 | < 3.52 | < 3.52 | < 3.52 | 1 | < 3.52 | < 3.52 | 
Cc1ccc(-n2c(/C=C/c3cccnc3)nc3ccc(I)cc3c2=O)cc1 | < 3.52 | < 3.52 | < 3.52 | 1 | < 3.52 | < 3.52 | 
Cc1cccc(/C=C/c2nc3ccccc3c(=O)n2-c2ccc(C(=O)O)cc2)c1 |  | 4.68 | 4.74 |  | < 3.52 | 4.47 | 1
O=C(O)COc1ccc(/C=C/c2nc3ccccc3c(=O)n2-c2ccc(C(=O)O)cc2)cc1 | < 3.52 | < 3.52 | < 3.52 | 1 | < 3.52 | < 3.52 | 
O=C(O)c1ccc(-n2c(/C=C/c3cccc([N+](=O)[O-])c3)nc3ccc(Cl)cc3c2=O)cc1 |  |  |  | 7 |  |  | 16
O=C(O)c1ccc(-n2c(/C=C/c3ccc4ccccc4c3)nc3ccccc3c2=O)cc1 | 4.85 | 4.68 | 5.22 |  | < 3.52 | 4.51 | 4

— ChEMBL document CHEMBL1212913, “Quinazolin-4-one derivatives: A novel class of noncompetitive NR2C/D subunit-selective N-methyl-D-aspartate receptor antagonists” (J Med Chem, 2010)
